High-throughput results as filed in PubChem BioAssay.
ABCB6 inh 2 = human ABCB6 transporter inhibition; Q9NP58; K562-ABCB6 porphyrin accumulation, flow cytometry, 1 h; stronger effect = lower value; fluorescence ratio to DMSO, % at 10 µM; 360,000 compounds, 0.19% hits;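 active = fluorescence ratio to DMSO below 75%, the collection mean minus 3 SD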;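 note: signal is porphyrin accumulated inside mitochondria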
Target sequence (Q9NP58 whole entry, looked up): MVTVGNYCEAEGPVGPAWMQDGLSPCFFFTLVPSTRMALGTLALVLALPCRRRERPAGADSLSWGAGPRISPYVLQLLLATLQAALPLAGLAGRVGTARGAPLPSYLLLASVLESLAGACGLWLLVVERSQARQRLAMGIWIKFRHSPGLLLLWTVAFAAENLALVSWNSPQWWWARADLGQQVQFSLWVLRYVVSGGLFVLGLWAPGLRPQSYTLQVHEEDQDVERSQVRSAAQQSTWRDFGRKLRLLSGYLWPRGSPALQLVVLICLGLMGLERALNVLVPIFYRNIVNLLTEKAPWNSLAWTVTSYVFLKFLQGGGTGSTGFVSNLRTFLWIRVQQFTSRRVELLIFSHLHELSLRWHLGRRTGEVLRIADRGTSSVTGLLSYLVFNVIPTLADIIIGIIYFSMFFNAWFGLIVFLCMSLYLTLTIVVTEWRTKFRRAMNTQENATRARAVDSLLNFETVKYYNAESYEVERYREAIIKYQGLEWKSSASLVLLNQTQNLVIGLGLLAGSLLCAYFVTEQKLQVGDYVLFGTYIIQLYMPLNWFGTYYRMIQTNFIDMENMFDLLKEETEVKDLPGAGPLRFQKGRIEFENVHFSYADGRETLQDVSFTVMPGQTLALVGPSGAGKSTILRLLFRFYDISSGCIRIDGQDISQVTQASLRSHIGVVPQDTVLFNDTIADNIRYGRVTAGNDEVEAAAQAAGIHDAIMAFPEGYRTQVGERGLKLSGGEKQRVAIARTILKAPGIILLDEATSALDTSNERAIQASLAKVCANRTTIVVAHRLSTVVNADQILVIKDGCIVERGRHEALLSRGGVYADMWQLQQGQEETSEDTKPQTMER
STAT3 act-1 = activators of IL-6 induced STAT3 signaling. U3A cells, IL-6 STAT3-luciferase reporter, luminescence; 100% = signal with IL-6 EC80 alone. activation (% of control), % at 5.6 µM. 190,000 compounds, 0.91% hits;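 active = activation above the screen-wide mean of compound activation plus 3 SD, cut at about 130% in these data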
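System – human U3A cells carrying STAT3-luciferase construct · Probe or stimulus – Interleukin-6, 33 ng/mL · Schedule – compound 1 h, then IL-6 6 h at 37 °C · Signal – luminescence from STAT3-driven luciferase reporter · Evaluation – percent of IL-6-only median luminescence · Benchmarks – IL-6-only high control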
GAA850 FXN act = increases GAA850 frataxin promoter reporter activity | 360,000 compounds, 0.56% hits | activation, % at 6 µM | AID 540364 | HEK293 lucGAA850 FXN promoter luciferase reporter, 24 h; percent of 10 µM SAHA response;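 active = activation above the average of all compounds screened plus 3 SD, cutoff fixed separately per campaign, cut at about 7.5% in these data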
AHR act = activators of human aryl hydrocarbon receptor. P35869. AHR-responsive luciferase reporter cells, luminescence. activation, % at 5 µM. 320,000 compounds, 2.5% hits. AID 2796; in the data active = activation above about 47%
STAT3 act-2 = confirmation of STAT3 signaling activators. shares compounds with STAT3 act-1. U3A STAT3-luciferase reporter, IL-6 potentiation, luminescence; U3A cells lack STAT1; 100 means same as IL-6 alone. potentiation (% of control), % at 5.7 µM. 1,200 compounds, 64% hits. AID 1267;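 active = percent activation of the STAT3 luciferase reporter above a set limit taken from the earlier primary screen, cut at about 130% in these data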
NFkB act STAT3ct = counter-screen for STAT3 activators: NF-kappaB activation; human cells, NF-kappaB reporter activation; activation (% of control), % at 5.7 µM; shares compounds with STAT3 act-1; AID 1309; 1,200 compounds, 11% hits; in the data active = activation above about 120%;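 note: reporter induced by TNF-alpha stimulation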
STAT1 act = counter-screen for STAT3 activators: STAT1 activation; shares compounds with STAT3 act-1; NIH 3T3 STAT1-luciferase reporter, IFN-gamma, luminescence; activation (% of control), % at 5.7 µM; 1,200 compounds, 13% hits; AID 1318;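 active = activation above the solvent-only control well mean plus 3 SD, set per screening run, cut at about 120% in these data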
Hits are given with their value; 0 = inactive; - = no result shown. A selection: hits, their analogues and other compounds. The true share with any hit is near 3.3%.

SMILES	ABCB6 inh 2	STAT3 act-1	GAA850 FXN act	AHR act	STAT3 act-2	NFkB act STAT3ct	STAT1 act
O=C(O)COc1ccccc1C1C2C(=O)N(c3ccc(F)cc3)C(=O)C2ON1c1ccccc1 (stereo not drawn)	0	0	0	0	-	-	-
N#CC1=C(N)n2c(s/c(=C\c3ccco3)c2=O)=C(C#N)C1c1ccco1 (stereo not drawn)	0	171	0	0	170	0	0
Oc1csc(Cc2nc(-c3ccccc3F)cs2)n1	0	0	0	0	-	-	-
Clc1ccsc1-c1ccnc(-n2cccc2)n1	0	140	0	57	160	0	0
CCCCc1ccc(NC(=O)Cn2c(=O)c(N3CCCCC3)c(N)n(C)c2=O)cc1	0	-	0	0	-	-	-
Cn1nc(-c2ccc(Cl)cc2)c2cc(C(=O)NCCCN3CCCC3)sc21	0	166	0	54	155	0	0
Cn1c(SCC(=O)Nc2ccc3cn[nH]c3c2)nnc1-c1cnccn1	0	145	0	0	146	0	0
O=C(Cc1ccccc1)Nn1c(O)c(/C=C2\C=Nc3ccccc32)sc1=S	0	170	0	76	0	0	0
O=C(c1ccccc1)c1nn(-c2ccc(Cl)cc2)cc1C(=O)c1cc2ccccc2oc1=O	0	136	0	0	0	0	0
c1ccc(-c2nc(CSc3nnc(-c4cccs4)o3)cs2)cc1	0	161	0	0	168	0	121
COc1ccc(C(C[N+](=O)[O-])c2c(C)[nH]c3ccccc23)cc1OC (stereo not drawn)	0	138	0	60	0	0	0
COc1ccc(Cl)cc1-c1cc(C(=O)NCc2ccco2)[nH]n1	0	-	0	-	-	-	-
Cc1ccc2cccc(N=Cc3c(C)[nH]n(-c4ccccc4)c3=O)c2n1	0	137	0	0	135	0	0
O=C(C1CCN(S(=O)(=O)N2CCOCC2)CC1)N1CCN(c2ccccc2)CC1	0	0	0	0	-	-	-
COc1ccccc1CNC(=O)c1ccc(NC(=O)CC2SC(N3CCCC3)=NC2=O)cc1 (stereo not drawn)	0	-	0	0	-	-	-
CCn1c(=O)c(C(=O)Nc2ccsc2C(=O)OC)c(O)c2ccccc21	-	138	-	0	151	0	0
CCCCN(CCCC)S(=O)(=O)c1ccc(NC(=O)c2cccs2)cc1	0	145	0	0	0	0	0
O=c1cc(-c2ccccc2)[nH]n1-c1nc2ccccc2s1	0	138	0	0	0	126	0
Cc1ccsc1-c1ccnc(-n2cccc2)n1	0	146	0	67	0	0	0
COc1ccc(Nc2cc3n(c(=O)n2)CCc2cc(OC)c(OC)cc2-3)cc1	0	-	0	0	-	-	-
COc1ccc(CNC(=O)[C@H](Cc2ccccc2)NC(=O)C2CCNCC2)cc1	0	-	0	0	-	-	-
Cc1ccc(S(=O)(=O)NC(=O)CSc2nc3ccccc3s2)cc1	0	141	0	0	0	0	0
CCc1ccc(N(C(=O)c2csnn2)C(C(=O)NC(C)(C)C)c2ccccn2)cc1 (stereo not drawn)	0	139	0	0	135	0	0
Cc1ccc(S(=O)(=O)N(CC(O)CN2C(=O)NC(C)(C)C2=O)c2ccccc2)cc1 (stereo not drawn)	0	187	0	0	0	0	0
Cc1cccc(Nc2nc(NCC3CCCO3)nc(N)c2[N+](=O)[O-])c1 (stereo not drawn)	0	0	0	0	-	-	-
SMILES	ABCB6 inh 2	STAT3 act-1	GAA850 FXN act	AHR act	STAT3 act-2	NFkB act STAT3ct	STAT1 act
O=C(CN1C(=O)CCC1=O)Nc1nc2c(F)cc(F)cc2s1	0	0	0	0	-	-	-
Cc1ccc(OCC(=O)N(C)CC(=O)N(CC(C)C)c2c(N)n(CC(C)C)c(=O)[nH]c2=O)c(C)c1	0	-	0	0	-	-	-
CCN(CC)C(=O)N1CCc2ccccc21	0	146	0	0	151	0	0
COc1ccc(N(S(=O)(=O)c2ccccc2)S(=O)(=O)c2ccccc2)c(N)c1	0	-	0	0	-	-	-
O=C(CN(c1ccc(Cl)c(C(F)(F)F)c1)S(=O)(=O)c1ccccc1)N/N=C/c1cccc2c1OCCO2	0	0	0	0	-	-	-
CCOC(=O)c1cnn(-c2nc3c(C)cccc3s2)c1C(F)(F)F	0	0	0	0	-	-	-
Cc1c(C(=O)Nc2ccc(Cl)cn2)oc2ccccc12	0	195	0	64	197	134	138
COc1cc2c(cc1OC)CN(C(C)C(=O)N1CCc3ccccc31)CC2 (stereo not drawn)	0	0	0	0	-	-	-
O=C(O)CCCC(=O)NS(=O)(=O)c1ccc(Cl)cc1	0	0	0	0	-	-	-
CN1N=C(C(=O)N2CCc3c([nH]c4ccccc34)C2c2c(F)cccc2Cl)CCC1=O (stereo not drawn)	0	154	0	0	150	0	0
CCOC(=O)c1cnn(-c2nc3c(C)cccc3s2)c1C	0	152	0	0	0	0	0
CC(C)CCn1c(SCc2ccc(Cl)cc2)nc2c1c(=O)[nH]c(=O)n2C	0	0	0	0	-	-	-
Nc1cc(N)nc(SCC(=O)NCc2ccc3c(c2)OCO3)n1	0	-	0	0	-	-	-
CCCSc1nnc(Sc2nnnn2-c2ccccc2)s1	0	178	0	0	147	0	0
COc1cc(C(=O)N/N=C(\C)Cc2ccccc2)cc(OC)c1OC	0	143	0	0	0	0	0
CCOC(=O)N1CCC(NC(=O)c2cc3c(-c4ccc(Cl)cc4)nn(C)c3s2)CC1	0	151	0	0	0	0	0
Clc1ccc(SCCOCCN2CCc3ccccc3C2)cc1	0	137	0	0	0	0	0
Cc1ccc(OC(=O)c2oc3ccc(F)cc3c2C)c(C)c1	0	159	0	0	137	0	0
Cc1ccc(C)c(/C=N/Nc2ccccn2)c1	0	140	0	0	0	0	128
CCOC(=O)c1ccc(N2C(=O)Cc3ccccc3C2=O)cc1	0	-	0	0	-	-	-
NNc1nc2c(Cl)ccc(Cl)c2s1	0	146	0	56	0	0	0
CCN(Cc1ccccc1)S(=O)(=O)CCNC(=O)c1ccccc1	0	-	0	0	-	-	-
Cc1nn(-c2ccccc2)c2sc(C(=O)N3CCOCC3)cc12	0	177	0	78	189	129	135
Cc1ccc(CNC(=O)c2cc3c(-c4ccc(Cl)cc4)nn(C)c3s2)o1	0	155	0	0	152	0	0
CC(=O)Nc1ccc(S(=O)(=O)N2CC3(C)CC2CC(C)(C)C3)cc1 (stereo not drawn)	0	137	0	0	0	0	0
Cc1ccc(C)c(NC(=O)COC(=O)CNC(=O)c2ccccc2Cl)c1	0	0	0	0	-	-	-
N#Cc1ccsc1NC(=O)CSc1ncnc2ccccc12	0	148	0	0	144	0	0
O=C(Nc1ccccc1)c1ccc2ccccc2n1	0	153	0	0	188	141	176
CC1(C)Cc2c(sc3nnn(Cc4ccccc4)c(=O)c23)CO1	0	0	0	0	-	-	-
CC(C(=O)O)N1C(=O)C2C3CC(C2C1=O)C1C(c2ccccc2)c2sc(=O)[nH]c2SC31 (stereo not drawn)	0	0	0	0	-	-	-
